# LMP1 NFkB inh: Epstein-Barr LMP1 NF-kappaB reporter inhibition; inhibition, % at 12.5 µM; 0.69% of 350,000 active; LMP1-induced NF-kappaB luciferase reporter cells, luminescence; in the data active means inhibition above about 41%;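 further: 0% = neutral control wells and 100% = reference inhibitor control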
# Shn3 inh set2: inhibitors of Schnurri-3 3'UTR reporter in osteoblasts; 0.52% of 360,000 active; AID 588674; inhibition, % at 12.5 µM; Clone20 osteoblast Shn3 3'UTR firefly luciferase, 24 h;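 active means mean inhibition of at least 75% with every replicate also reaching 75%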;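 further: 0% = median of neutral control wells and 100% = pilot-screen positive control compound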
# aSyn UTR inh: 5' untranslated region of α-synuclein, MLPCN primary screen. inhibition, % (tested at 7.5 µM). alpha-synuclein 5'UTR reporter, inhibitor activity. 0.82% of 300,000 active. AID 1813; in the data active means inhibition above about 60%;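 further: H4 neuroglioblastoma cells stably carrying SNCA 5'UTR luciferase fusion; 0% = DMSO wells and 100% = positive control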
# EWS-Fli block: EWS/Fli transcriptional activity inhibition; A673 NR0B1-luciferase reporter, viability-normalised; inhibition, % at 12.6 µM; 0.67% of 350,000 active;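 active means mean inhibition of at least 50% after viability correction, with every replicate also passing that limit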;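 further: firefly luciferase signal divided by Alamar Blue viability fluorescence both relative to DMSO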
# PAX8 reporter: lowers PAX8-driven luciferase in RMG-I cells | inhibition, % at 12.6 µM | RMG-I TPO-luciferase reporter, SteadyGlo, 24 h | 1.2% of 360,000 active | AID 652154;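 active means mean replicate inhibition at least 60% with every replicate also reaching 60%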;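 further: luciferase light reporting Pax8 driven TPO promoter activity; plate controls were median of neutral control wells for no effect and mitoxantrone controls for full effect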
# FN deposition inh: fibronectin deposition inhibition; AH1F fibroblasts, Alexa488-fibronectin deposition fluorescence, overnight; inhibition, % at 12.6 µM; 0.086% of 350,000 active; AID 743247;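 active means mean inhibition across replicates of 30% or more, regardless of how many single replicates reach that level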;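 further: positive control wells lacked labelled fibronectin entirely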
#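 Assay system: AH1F fibroblasts assembling fluorescent fibronectin matrix; Amount: 10000 AH1F cells per well; Buffer or medium: DMEM, 2% serum; Probe or stimulus: Alexa488-fibronectin, 24 nM final in well; Doses: single compound dose, delivered by pin transfer; Incubation: 1 h adhesion, overnight exposure; Measured by: fluorescence 485/525 nm; Read-out: fibronectin deposition inhibition.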
# DNA binding: binds DNA displacing acridine orange; salmon sperm DNA acridine orange fluorescence polarization; AC35, µM (top dose mostly 68 µM), for the others: at the top dose activity change, negative = DNA binding; shares compounds with EWS-Fli block; AID 720586; 2% of 640 active;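 active means fitted curve reaches a 35% signal fall AC35 below twice the sample's top valid tested dose, actives reach about 48 µM in these data; inactive means the rest, including activity in the rising direction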;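 further: lower polarization ratio signals compound binding to DNA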
# * hit, by the source's call; ? = inconclusive; . = no result given; ! = not active in a repeat; [ ] = remark or other dose. Shown are actives, neighbours in structure and some others; about 2.1% of the full set was active somewhere.
SMILES,LMP1 NFkB inh,Shn3 inh set2,aSyn UTR inh,EWS-Fli block,PAX8 reporter,FN deposition inh,DNA binding
C[C@H]1CN([C@@H](C)CO)C(=O)c2cc(NC(=O)Nc3cccc4ccccc34)ccc2O[C@H]1CN(C)C(=O)Nc1ccc(C(F)(F)F)cc1,.,.,.,2.3,.,.,.
COCCCNc1ccn2nc(-c3ccccc3)cc2n1,.,-1.8,.,56.8*,9.8,-7.7,-8.7%
CCN1CCN(Cc2ccc(NC(=O)c3cc(NC(=O)c4cnnc5ccccc45)cc(OC)c3)cc2C(F)(F)F)CC1,-5.3,15.5,-13.3,11.0,2.1,5.0,.
CC(=O)Oc1ccc(-c2ccc(C(=O)Nc3cccc(S(=O)(=O)N4CCOCC4)c3)cc2)cc1,-7.1,33.9,-22.2,59.2*,40.9,3.8,-7.2%
Cc1ccc(CNC(=O)Cc2ccc(-n3cccc3)cc2)cc1,-11.5,-9.4,-3.1,.,23.0,10.1,.
C[C@H]1CN([C@@H](C)CO)C(=O)c2cc(-c3ccccc3F)cnc2O[C@@H]1CN(C)C(=O)C1CC1,.,.,.,-1.2,.,.,.
C[C@@H]1CN([C@@H](C)CO)C(=O)Cc2cc(NC(=O)Nc3ccc(C(F)(F)F)cc3)ccc2O[C@@H]1CN(C)Cc1ccc(C(=O)Nc2ccccc2N)cc1,.,.,.,55.2*,.,.,-4.3%
CCC(=O)N1C[C@H](C)[C@H](OC)CN(C)C(=O)c2ccc(NC(=O)COC)cc2OC[C@H]1C,.,.,.,.,.,0.5,.
COc1ccc(-c2cn(-c3ccc(OC)cc3)c3[n+]2-c2ccccc2CC3)cc1,28.6,?,0.2,74.5*,91.8*,.,-5.1%
COC(=O)C[C@@H]1CC[C@@H]2[C@@H](COc3ccc(NC(=O)Nc4cccc(F)c4)cc3C(=O)N2C)O1,.,.,.,68.8*,1.5,-1.0,-10.4%
CN1c2ccc(-c3ccc(C#N)cc3)cc2[C@H]2[C@H](CCN2S(=O)(=O)c2cccc(F)c2)[C@H]1CO,.,.,.,60.0*,?,-9.9,-12.1%
O=C(Nc1ccc(F)cc1)N[C@@H]1CC[C@@H](CCn2cc(-c3ccccc3F)nn2)O[C@@H]1CO,.,.,.,4.4,.,-0.8,.
COc1ccc(S(=O)(=O)N2CC[C@@H]3[C@H](CO)Nc4ccc(-c5ccc(C#N)cc5)cc4[C@@H]32)cc1,.,.,.,56.7*,51.0,6.6,4.7%
COc1cc(C=C(C(C)=O)C(C)=O)ccc1O,6.8,-14.9,10.2,.,4.3,-0.1,.
CCc1ccc2oc(C(=O)N3CCN(c4ccccc4OC)CC3)cc(=O)c2c1,-1.8,-5.6,-3.9,55.6*,20.0,-2.3,-3.6%
CN1C(=O)c2cc(NC(=O)c3ccccc3Cl)ccc2OC[C@H]2O[C@H](CC(=O)O)CC[C@@H]21,.,.,.,6.8,13.0,4.8,.
COc1ccc(NC(=S)N=Nc2c(O)[nH]c3ccccc23)cc1,39.3,61.6,22.4,55.5*,4.7,6.8,-11.0%
COc1ccc([Si](C)(C)[C@H]2[C@H](CCO)O[C@@]3(C(=O)N(C)c4ccccc43)[C@@H]2C)cc1,.,.,.,0.4,17.6,.,.
C[C@H]1CCCCO[C@H](CN(C)S(=O)(=O)c2ccc(F)cc2)[C@@H](C)CN([C@@H](C)CO)C(=O)c2cc(NS(=O)(=O)c3cccs3)ccc2O1,.,.,.,3.3,40.0,.,.
Cc1ccc(S(=O)(=O)Nc2ccc3c(c2)C(=O)N([C@H](C)CO)C[C@@H](C)[C@@H](CN(C)Cc2ccc(C(=O)O)cc2)OCCCC[C@@H](C)O3)cc1,.,.,.,-16.5,-6.9,-4.8,.
O=C(Nc1ccc(F)cc1)N1CCCCN2[C@@H](CO)[C@H](c3ccc(C4=CCCCC4)cc3)[C@@H]2C1,.,.,.,51.6*,54.3,3.0,-0.5%
C[C@H](CO)N1C[C@H](C)[C@H](CN(C)CC2CCCCC2)OCCCC[C@H](C)Oc2ccc(NC(=O)Cc3ccccc3)cc2C1=O,.,.,.,-22.0,-17.7,.,.
CC(C)(C)c1ccc(Cn2c(=O)cnc3ccccc32)cc1,63.0*,80.6,-37.3,78.3*,27.1,-2.2,-12.8%
C[C@@H]1CN([C@H](C)CO)S(=O)(=O)c2ccc(C#Cc3ccc(F)cc3)cc2O[C@@H]1CN(C)C(=O)NC1CCCCC1,.,.,.,11.4,58.3,5.1,.
Nc1ccc(Oc2cccc(Oc3ccc(N)cc3)c2)cc1,37.4,45.4,87.2*,77.8*,13.5,4.2,3.2%
SMILES,LMP1 NFkB inh,Shn3 inh set2,aSyn UTR inh,EWS-Fli block,PAX8 reporter,FN deposition inh,DNA binding
C[C@@H]1CCCCO[C@H](CN(C)Cc2ccc(C(=O)Nc3ccccc3N)cc2)[C@@H](C)CN([C@H](C)CO)C(=O)c2cc(NS(=O)(=O)c3ccc(F)cc3)ccc2O1,.,.,.,60.5*,51.6,-25.2,-10.0%
CCc1ccc(/C=C2\SC(=S)N(CCCC(=O)N3CCN(C)CC3)C2=O)cc1,-5.0,-12.9,.,69.2*,46.1,13.4,-23.7%
O=C(CN1CCOCC1)N[C@@H]1CC[C@@H](CCn2cc(C3CCCC3)nn2)O[C@H]1CO,.,.,.,.,.,1.4,.
COc1ccc(S(=O)(=O)Nc2cccc3c2O[C@H](CN(C)Cc2ccc(C(=O)Nc4ccccc4N)cc2)[C@H](C)CN([C@@H](C)CO)C3=O)cc1,.,.,.,56.7*,.,.,-10.1%[56 µM]
C[C@H](CO)N1C[C@H](C)[C@@H](CN(C)Cc2ccc(Oc3ccccc3)cc2)Oc2ccc(NS(=O)(=O)c3ccc(Cl)cc3)cc2CC1=O,.,.,.,57.1*,100.9*,16.8,-4.0%
CCS(=O)(=O)N1Cc2ccccc2CC1C(=O)Nc1nnc(SCc2ccc(C#N)cc2)s1 (stereo unspecified),-8.8,0.9,-11.5,65.9*,-11.4,.,-1.4%
COC(=O)C[C@@H]1CC[C@@H]2[C@@H](COc3ccc(NC(=O)Nc4cccc(Cl)c4)cc3C(=O)N2C)O1,.,.,.,76.9*,15.4,-0.8,13.8%

# High-throughput results from PubChem BioAssay.
